{
  "source": "ChEMBL document CHEMBL4699545",
  "about": "“Non-cytotoxic 1,2,3-triazole tethered fused heterocyclic ring derivatives display Tax protein inhibition and impair HTLV-1 infected cells” (Bioorg Med Chem, 2020)",
  "key": {"[1]": {"tested_on": "MT2", "assay": "Cytotoxicity against human MT2 cells infected with HTLV-1 assessed as reduction in metabolic activity at 50 uM incubated for 72 hrs in presence of resazurin by resazurin reduction method relative to control", "assay_type": "functional", "summary_of_the_method": "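MT-2 cells incubated with compound at a final 50 µM in 0.5% DMSO for 72 h at 37 °C, 5% CO₂. Resazurin (10 µM) was added for the final 4 h and fluorescence read at 590 nm; medium-only wells gave background. RFU normalized between 0.5% DMSO (0) and 20 µM etoposide (100) controls. Three independent days.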"}, "[2]": {"tested_on": "MT2", "assay": "Cell cycle arrest in human MT2 cells infected with HTLV-1 assessed as accumulation at S phase at 50 uM incubated for 72 hrs by RNaseA/propidium iodide staining based FACSCalibur flow cytometry", "assay_type": "functional", "summary_of_the_method": "(§1)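 MT-2 cells (3 × 10⁵/well) exposed to compound (300 µM stock, 100 µl added to 500 µl cells) for 72 h at 37 °C, 5% CO₂. Cells were PBS-washed and fixed in ice-cold 70% ethanol overnight at -20 °C, then RNase A treated 30 min at 37 °C and PI stained. 10,000 events were acquired and phase percentages modelled. Triplicate, mean ± SD; one-way ANOVA/Tukey versus 0.5% DMSO.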"}, "[3]": {"tested_on": "MT2", "assay": "Cell cycle arrest in human MT2 cells infected with HTLV-1 assessed as accumulation at G0/G1 phase at 50 uM incubated for 72 hrs by RNaseA/propidium iodide staining based FACSCalibur flow cytometry", "assay_type": "functional", "summary_of_the_method": "as §1"}, "[4]": {"tested_on": "MT2", "assay": "Cell cycle arrest in human MT2 cells infected with HTLV-1 assessed as accumulation at G2/M phase at 50 uM incubated for 72 hrs by RNaseA/propidium iodide staining based FACSCalibur flow cytometry", "assay_type": "functional", "summary_of_the_method": "as §1"}, "[5]": {"tested_on": "Huh-7", "assay": "Cytotoxicity against human Huh-7 cells assessed as reduction in cell viability by measuring viability index at 50 uM after 72 hrs in presence of resazurin by resazurin reduction method", "assay_type": "cell-based", "conditions": "huh-7, 72 h", "summary_of_the_method": "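Huh-7 cells (3.6 × 10⁴ cells/mL) were exposed to twofold serial dilutions in PBS, 10 points from 50 µM, for 72 h at 37 °C, 5% CO₂. Resazurin (10 µM) was added for the final 4 h and fluorescence read. Viability = RFU treated / mean RFU of 0.5% DMSO wells.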"}, "[6]": {"tested_on": "MT2", "assay": "Induction of apoptosis in human MT2 cells infected with HTLV-1 assessed as activation of caspase-3/7 at 50 uM measured after 72 hrs by CellEvent caspase 3/7 green detection reagent based assay", "assay_type": "functional, cell-based", "summary_of_the_method": "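MT-2 cells (3 × 10⁵/well) were exposed to compound (300 µM stock, 100 µl into 500 µl) for 72 h at 37 °C, 5% CO₂. CellEvent caspase-3/7 green reagent was added for 45 min at room temperature in the dark. 10,000 events were acquired, and the percentage of active caspase-3/7⁺ cells was taken within an FSC/SSC live-cell gate. Triplicate, mean ± SD, ANOVA/Tukey versus 0.5% DMSO.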"}, "[7]": {"tested_on": "MT2", "assay": "Induction of apoptosis in human MT2 cells infected with HTLV-1 at 50 uM measured after 72 hrs by annexinV-Cy5/propidium iodide staining based FACSCalibur flow cytometry", "assay_type": "functional, cell-based", "summary_of_the_method": "(§2)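 MT-2 cells (3 × 10⁵/well) were treated for 72 h at 37 °C, 5% CO₂, then stained with annexin-V Cy5/PI per kit. Within an FSC/SSC live-cell gate, total annexin-V⁺ cells (early PI⁻ plus late PI⁺) were counted by flow cytometry. 0.5% DMSO served as negative control and etoposide 20 µM as positive. Triplicate, mean ± SD, ANOVA/Tukey.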"}, "[8]": {"assay": "Effect on HTLV-1 Tax expression in lentiviral pLVX-TET3G transduced human Jurkat LTR-GFP inducible Tax assessed as doxycyclin-treated GFP negative PI positive dead cells at 50 uM after 72 hrs by flow cytometry (reference value: 16.82 +/- 3.37 %)"}, "[9]": {"tested_on": "MT2", "assay": "Cytotoxicity against human MT2 cells infected with HTLV-1 assessed as reduction in metabolic activity at 20 uM incubated for 72 hrs in presence of resazurin by resazurin reduction method", "assay_type": "functional, cell-based", "summary_of_the_method": "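Reference etoposide at 20 µM (final, 0.5% DMSO) served as the positive control in the MT-2 resazurin screen. Cells were incubated 72 h, with 10 µM resazurin added for the last 4 h, and fluorescence read at 590 nm. Three independent days.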"}, "[10]": {"tested_on": "MT2", "assay": "Cell cycle arrest in human MT2 cells infected with HTLV-1 assessed as accumulation at G2/M phase at 20 uM incubated for 72 hrs by RNaseA/propidium iodide staining based FACSCalibur flow cytometry", "assay_type": "functional", "summary_of_the_method": "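Etoposide 20 µM used as reference in MT-2 cell cycle assay: 3 × 10⁵ cells/well, 72 h at 37 °C. Ethanol fixation (70%, overnight -20 °C), RNase A 30 min at 37 °C, then PI staining. 10,000 events acquired by flow cytometry and G0/G1, S and G2/M fractions modelled. Triplicate, mean ± SD.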"}, "[11]": {"tested_on": "MT2", "assay": "Induction of apoptosis in human MT2 cells infected with HTLV-1 at 50 uM measured after 72 hrs by annexinV-Cy5/propidium iodide staining based FACSCalibur flow cytometry (reference value: 18.7 +/- 5.33 %)", "assay_type": "functional", "summary_of_the_method": "as §2"}},
  "note": "Active and inactive are the calls of the source. The calls are words filed in the database; no cut-off is given here.",
  "data": [
    {"smiles": "O=C(Cn1cc(CSc2nc3ccccc3[nH]2)nn1)N1CCN(Cc2ccccc2)CC1", "values": [
      {"measurement": "inhibition at 50 µM", "setting": "[1]", "result": "≥ 70", "unit": "%"},
      {"measurement": "Activity", "setting": "[2]", "result": "inactive"},
      {"measurement": "Activity", "setting": "[3]", "result": "inactive"},
      {"measurement": "Activity", "setting": "[4]", "result": "inactive"}
    ]},
    {"smiles": "Clc1ccc2c(NCCn3cc(CNc4ncnc5ccccc45)nn3)ccnc2c1", "values": [
      {"measurement": "Growth_index", "setting": "[5]", "result": 0},
      {"measurement": "inhibition at 50 µM", "setting": "[1]", "result": "≥ 70", "unit": "%"},
      {"measurement": "Activity", "setting": "[6]", "result": "Active"},
      {"measurement": "Activity", "setting": "[2]", "result": "inactive"},
      {"measurement": "Activity", "setting": "[3]", "result": "inactive"},
      {"measurement": "Activity", "setting": "[4]", "result": "inactive"},
      {"measurement": "Activity", "setting": "[7]", "result": "Active"},
      {"measurement": "GFP-PI+ dead cells %", "setting": "[8]", "result": 44.88, "unit": "%"}
    ]},
    {"smiles": "O=C1c2ccccc2C(=O)N1Cc1cn(CCNc2ccnc3cc(Cl)ccc23)nn1", "values": [
      {"measurement": "Growth_index", "setting": "[5]", "result": 0.85},
      {"measurement": "inhibition at 50 µM", "setting": "[1]", "result": "≥ 70", "unit": "%"},
      {"measurement": "Activity", "setting": "[2]", "result": "Active"}
    ]},
    {"smiles": "COc1cc2ncnc(NCc3cn(CC4CCN(Cc5ccccc5)CC4)nn3)c2cc1OC", "values": [
      {"measurement": "Growth_index", "setting": "[5]", "result": 0.65},
      {"measurement": "inhibition at 50 µM", "setting": "[1]", "result": "≥ 70", "unit": "%"},
      {"measurement": "Activity", "setting": "[6]", "result": "Active"},
      {"measurement": "Activity", "setting": "[2]", "result": "inactive"},
      {"measurement": "Activity", "setting": "[3]", "result": "inactive"},
      {"measurement": "Activity", "setting": "[4]", "result": "inactive"},
      {"measurement": "Activity", "setting": "[7]", "result": "Active"}
    ]},
    {"smiles": "COc1cc2ncnc(NCc3cn(CCNc4ccnc5cc(Cl)ccc45)nn3)c2cc1OC", "values": [
      {"measurement": "Growth_index", "setting": "[5]", "result": 0},
      {"measurement": "inhibition at 50 µM", "setting": "[1]", "result": "≥ 70", "unit": "%"},
      {"measurement": "Activity", "setting": "[6]", "result": "Active"},
      {"measurement": "Activity", "setting": "[2]", "result": "inactive"},
      {"measurement": "Activity", "setting": "[3]", "result": "inactive"},
      {"measurement": "Activity", "setting": "[4]", "result": "inactive"},
      {"measurement": "Activity", "setting": "[7]", "result": "Active"},
      {"measurement": "GFP-PI+ dead cells %", "setting": "[8]", "result": 90.98, "unit": "%"}
    ]},
    {"smiles": "O=C(Cn1cc(CNc2ncnc3ccccc23)nn1)N1CCN(Cc2ccccc2)CC1", "values": [
      {"measurement": "inhibition at 50 µM", "setting": "[1]", "result": "≥ 70", "unit": "%"},
      {"measurement": "Activity", "setting": "[2]", "result": "inactive"},
      {"measurement": "Activity", "setting": "[3]", "result": "inactive"},
      {"measurement": "Activity", "setting": "[4]", "result": "inactive"}
    ]},
    {"smiles": "COc1cc([C@@H]2c3cc4c(cc3[C@@H](O[C@@H]3O[C@@H]5CO[C@@H](C)O[C@H]5[C@H](O)[C@H]3O)[C@H]3COC(=O)[C@H]23)OCO4)cc(OC)c1O", "values": [
      {"measurement": "inhibition", "setting": "[9]", "result": "Active"},
      {"measurement": "Activity", "setting": "[10]", "result": "inactive"}
    ]},
    {"smiles": "c1ccc(CN2CCC(Cn3cc(CNc4ncnc5ccccc45)nn3)CC2)cc1", "values": [
      {"measurement": "inhibition at 50 µM", "setting": "[1]", "result": "≥ 70", "unit": "%"},
      {"measurement": "Activity", "setting": "[2]", "result": "inactive"},
      {"measurement": "Activity", "setting": "[3]", "result": "inactive"},
      {"measurement": "Activity", "setting": "[4]", "result": "inactive"}
    ]},
    {"smiles": "Cc1cc(=O)oc2cc(OCc3cn(CC4CCN(Cc5ccccc5)CC4)nn3)ccc12", "values": [
      {"measurement": "Growth_index", "setting": "[5]", "result": 0.61},
      {"measurement": "Activity", "setting": "[11]", "result": 39.96, "unit": "%"},
      {"measurement": "inhibition at 50 µM", "setting": "[1]", "result": "≥ 70", "unit": "%"},
      {"measurement": "Activity", "setting": "[6]", "result": "Active"},
      {"measurement": "Activity", "setting": "[2]", "result": "inactive"},
      {"measurement": "Activity", "setting": "[3]", "result": "inactive"},
      {"measurement": "Activity", "setting": "[4]", "result": "inactive"},
      {"measurement": "Activity", "setting": "[7]", "result": "Active"}
    ]}
  ]
}
